Experimental data from PMC11184607 (ACS Pharmacology & Translational Science, 2024).
Bridge positions count the residues as written; N and C are the ends. Square brackets hold non-standard residues; d marks the D form. Peptide text beside a SMILES is read from it. * marks the point of attachment. NMeTrp(1-(4-Br-benzyl)) = CN[C@@H](Cc1cn(Cc2ccc(Br)cc2)c2ccccc12)C(=O)O; Butanoyl(2R-oxy,4-CN) = N#CCC[C@@H](O)C(=O)O; Abu(4,4,4-F3) = N[C@@H](CC(F)(F)F)C(=O)O; dNMeaIle = CC[C@H](C)[C@@H](NC)C(=O)O; NMe2Val = CC(C)[C@@H](C(=O)*)N(C)C; NMeI = CC[C@H](C)[C@H](NC)C(=O)O; NMeT = CN[C@H](C(=O)O)[C@@H](C)O; NMeL = CN[C@@H](CC(C)C)C(=O)O; Hiv = CC(C)[C@H](O)C(=O)O; NMeS = CN[C@@H](CO)C(=O)O; NMeA = CN[C@@H](C)C(=O)O; dNMeA = CN[C@H](C)C(=O)O

Columns and labels:
[1] = test system: UPR markers (BiP, CHOP, sXBP1, GADD34, IRE1) mRNA; experiment: qPCR of ER stress; type: cell-based, human; settings: 300 nM, 24 h
Method in brief: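 GSC neurospheres (MGG6, 83, M76, GBM8) are treated 24 h with test compound 80 nM, thapsigargin 300 nM, both together, or 0.1% DMSO. BiP, CHOP, sXBP1, GADD34 and IRE1 mRNA are measured by qPCR normalized to GAPDH and expressed as fold-change versus vehicle.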

[2] = test system: Gaussia luciferase (GLuc); experiment: Gaussia luciferase; type: cell-based, human; settings: 18 h; for Functional inhibition of GLuc secretion: relative to 1–3 or AprA
Method in brief: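 U87-MG cells stably express GLuc after lentiviral transduction. Cells are seeded at 3000/well, allowed to adhere overnight, then given test compound or 0.1% DMSO for 18 h. Conditioned medium is read for luminescence with 1.2 μM final coelenterazine (3 s wait, 0.5 s integration). Adherent-cell ATP viability is read at the same time. Data are % of vehicle; IC50 comes from a logistic nonlinear fit; n ≥3 independent experiments.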

VEGF-A = VEGF-A in cell culture medium by ELISA; type: cell-based, human; settings: 1 µM, sustained 24 h after removal
[3] = test system: HEK293FRT cells expressing WT or mutant (R66I) Sec61α; experiment: Viability of WT versus Sec61α R66I mutant HEK293 cells; type: cell-based, human; settings: 72 h or 3 + 3 day exposure
Method in brief: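 HEK293FRT cells carrying Sec61α R66I, with wild-type comparators, are grown in DMEM with 10% FBS, 6 mM L-glutamine and 1 mM pyruvate. They are exposed to increasing test compound concentrations or 0.1% DMSO for 72 h, or 3 + 3 days to avoid nutrient deprivation. ATP viability is read as % of vehicle, n = 3 wells. Logistic nonlinear fit; ≥3 independent experiments.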

SF-295 GBM cells = experiment: Cell viability; type: cell-based, human; settings: 72 h
Method in brief: (§1)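 Cells are grown at 37 °C in 5% CO2. U87-MG and U251 are in MEM with 10% FBS, SF-268 in DMEM with 10% FBS, and SF-295 in RPMI 1640 with 10% FBS. HUVECs are pooled donors. Exposure is to the test compound (0.1 nM–1 μM) or 0.1% DMSO for 72 h. Viability is read by ATP luminescence as % of vehicle, n = 3 wells. […] comes from a logistic nonlinear fit over three independent comparisons.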

U87-MG GBM cells = experiment: Cell viability; type: cell-based, human; settings: 72 h
Method in brief: as §1

VCAM1 [4] = experiment: Immunoblot of TNFα-stimulated VCAM1 in SF-295 cells; type: cell-based, human; settings: for Efficacy in suppressing TNFα-stimulated VCAM1 expression: 1 µM, 24 h; for IC50: read-out: IC50, VCAM1 expression, TNFα 10 ng/mL, 24 h
Method in brief: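 SF-295 cells (RPMI 1640, 10% FBS) are cotreated 24 h with increasing concentrations of test compound plus TNFα 10 ng/mL. Controls are 0.1% DMSO-treated and untreated cells. VCAM1 and ICAM1 are immunoblotted after SDS-PAGE and PVDF transfer. Signals are normalized to a loading control. Concentration–response is fit to a logistic equation by nonlinear regression.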

Hsp90 = experiment: Immunoblot of Hsp90 in U87-MG cells; type: cell-based, human; settings: 1 30 nM, 2 1 μM, 24 h
Method in brief: (§2)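 U87-MG cells in MEM with 10% FBS are exposed 24 h to test compound (30 nM or 1 μM) or 0.1% DMSO. Protein-matched lysates (BCA) are run on SDS-PAGE, transferred to PVDF and detected with HRP secondary. Signals are normalized to α-tubulin and expressed relative to control. Three independent experiments; one-way ANOVA then t-test.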

VCAM1 [5] = experiment: Immunoblot of VCAM1 transiently expressed in HEK293 cells; type: cell-based, human; settings: 1 µM, 24 h
[6] = test system: patient-derived GSCs (M120, MGG6, M76, GBM8, and 157); type: cell-based, human; settings: read-out: EC50 values, five GSC lines (M120, MGG6, M76, GBM8, 157); 72 h
[7] = test system: human cytokines and chemokines in the SF-268 secretome; experiment: Secretome profiling of human cytokines/chemokines in SF-268 conditioned medium; type: cell-based; settings: SF-268, 1 μM, medium collected 24 h after removal, relative to vehicle
Method in brief: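 SF-268 cells are seeded in 96-well plates; next day they get complete medium with test compound (1 μM) or 0.1% DMSO for 24 h. Medium is then replaced by serum-free medium for a further 24 h. Conditioned medium is concentrated by centrifugation (75 min, 4000g), flash-frozen and run on a 48-plex multiplex laser-bead cytokine/chemokine immunoassay. 43 analytes are quantified (five below detection dropped); data are % of vehicle.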

Hsp70 = experiment: Immunoblot of Hsp70 in U87-MG cells; type: cell-based, human; settings: 1 30 nM, 2 1 μM, 24 h
Method in brief: as §2

BiP = experiment: Immunoblot of BiP expression; type: cell-based, human; settings: for BiP expression: HUVECs and U87-MG cells, 1 μM, 24 h
[8] = test system: WT and mutant (R66I) Sec61α HCT116 colon cancer cells; experiment: Viability of WT versus Sec61α R66I mutant HCT116 cells; type: cell-based, human; settings: for Effect of Sec61α R66I mutation on cytotoxic response relative to WT HCT116 cells: 72 h and 6 days (3 + 3 day exposure)
cancer cell lines = settings: cited from earlier work
calreticulin (CALR) = experiment: Immunoblot of calreticulin expression in U87-MG cells; type: cell-based, human; settings: 1 μM, 24 h
Method in brief: as §2

SPs of Sec61 substrates = settings: read-out: IC50, SPs of other (insensitive) Sec61 substrates; cited from earlier work

C/C=C(/C)C(=O)O[C@H]1C(C)=C2[C@H]([C@@H]1OC(=O)CCCCCCC)[C@@](C)(OC(C)=O)C[C@H](OC(=O)CCC)[C@@]1(O)[C@H]2OC(=O)[C@@]1(C)O [thapsigargin, reference compound]
BiP, CHOP, sXBP1, GADD34 and IRE1 mRNA expression in GSCs [1]: marked upregulation

CC[C@H](C)[C@@H]1C(=O)N[C@@H](C)C(=O)N(C)[C@@H](CC(C)C)C(=O)N[C@@H](Cc2ccc(OC)cc2)C(=O)N(C)[C@H](C)C(=O)O[C@H](C)[C@H](N(C)C(=O)[C@H](CC(C)C)N(C)C(=O)[C@H](COC)N(C)C(=O)[C@@H](OC(=O)[C@H](C(C)C)N(C)C)C(C)C)C(=O)N(C)[C@@H](COC)C(=O)N1C [compound 4, [L-Hiv^2, D-allo-Ile^7]-CbA] (NMe2Val-[Hiv][NMeS](Me)[NMeL][NMeT][NMeS](Me)[dNMeaIle]A[NMeL]Y(Me)[dNMeA]; ester 4-C)
Functional inhibition of GLuc secretion [2]: loss of functional efficacy

CC[C@H](C)[C@H]1C(=O)N[C@@H](C)C(=O)N(C)[C@@H](CC(C)C)C(=O)N[C@@H](Cc2ccc(OC)cc2)C(=O)N(C)[C@H](C)C(=O)O[C@H](C)[C@H](N(C)C(=O)[C@H](CC(C)C)N(C)C(=O)[C@H](COC)N(C)C(=O)[C@@H](OC(=O)[C@H](C(C)C)N(C)C)C(C)C)C(=O)N(C)[C@@H](COC)C(=O)N1C [compound 2, [L-Hiv^2]-CbA] (NMe2Val-[Hiv][NMeS](Me)[NMeL][NMeT][NMeS](Me)[NMeI]A[NMeL]Y(Me)[dNMeA]; ester 4-C)
Inhibition of VEGF-A at 24 h (VEGF-A): statistically significant inhibition | Response of mutant Sec61(R66I) HEK293 cells relative to WT [3]: patterns of resistance | Fold less sensitive than 1, SF-295 cells (SF-295 GBM cells): 5 fold | Fold less potent than 1, U87-MG cells (U87-MG GBM cells): approximately 13 fold | Fold greater sensitivity of VCAM1 to 2 than to 3 (VCAM1 [4]): approximately 7 fold | Efficacy in suppressing TNFα-stimulated VCAM1 expression (VCAM1 [4]): fully efficacious | IC50 (VCAM1 [4]): 88 nM | Hsp90 expression (Hsp90): upregulation | Level of VCAM1 transiently expressed in HEK293 cells (VCAM1 [5]): statistically significant decreases | EC50 [6]: < 3000 nM | Number of the 43 secreted proteins whose expression was decreased by <50% [7]: 24 | Hsp70 expression (Hsp70): upregulation | BiP expression, GSC line 83 (BiP; 1 250 nM and 500 nM, 2 3 µM, 72 h): decrease | BiP expression (BiP): suppressed | Effect of Sec61α R66I mutation on cytotoxic response relative to WT HCT116 cells [8]: decrease in cytotoxic efficacy

CC[C@H](C)[C@@H]1C(=O)N[C@@H](C)C(=O)N(C)[C@@H](CC(C)C)C(=O)N[C@@H](Cc2ccc(OC)cc2)C(=O)N(C)[C@@H](C)C(=O)O[C@H](C)[C@H](N(C)C(=O)[C@H](CC(C)C)N(C)C(=O)[C@H](COC)N(C)C(=O)[C@@H](OC(=O)[C@H](C(C)C)N(C)C)C(C)C)C(=O)N(C)[C@@H](COC)C(=O)N1C [compound 5, [L-Hiv^2, D-allo-Ile^7, L-MeAla^11]-CbA] (NMe2Val-[Hiv][NMeS](Me)[NMeL][NMeT][NMeS](Me)[dNMeaIle]A[NMeL]Y(Me)[NMeA]; ester 4-C)
Functional inhibition of GLuc secretion [2]: loss of functional efficacy

CC[C@H](C)[C@H]1C(=O)N[C@@H](C)C(=O)N(C)[C@@H](CC(C)C)C(=O)N[C@@H](Cc2ccc(OC)cc2)C(=O)N(C)[C@@H](C)C(=O)O[C@H](C)[C@H](N(C)C(=O)[C@H](CC(C)C)N(C)C(=O)[C@H](COC)N(C)C(=O)[C@@H](OC(=O)[C@H](C(C)C)N(C)C)C(C)C)C(=O)N(C)[C@@H](COC)C(=O)N1C [compound 3, [L-Hiv^2, L-MeAla^11]-CbA] (NMe2Val-[Hiv][NMeS](Me)[NMeL][NMeT][NMeS](Me)[NMeI]A[NMeL]Y(Me)[NMeA]; ester 4-C)
Inhibition of VEGF-A at 24 h (VEGF-A): statistically significant inhibition | Response of mutant Sec61(R66I) HEK293 cells relative to WT [3]: patterns of resistance | Cytotoxic efficacy range (cancer cell lines): micromolar range | Efficacy in suppressing TNFα-stimulated VCAM1 expression (VCAM1 [4]): partially effective | IC50 (VCAM1 [4]): 620 nM | Level of VCAM1 transiently expressed in HEK293 cells (VCAM1 [5]): statistically significant decreases | EC50 [6]: < 6000 nM | Number of the 43 secreted proteins whose expression was decreased by <50% [7]: 18 | CALR expression (calreticulin (CALR)): less sensitive | IC50 ([2]; read-out: IC50, inhibition of GLuc secretion, U87-MG cells expressing GLuc, conditioned medium): < 20 nM | BiP expression (BiP): no statistically significant change | Cell viability of HCT116 cells at 72 h ([8]; 72 h, 0.3 nM–3 μM): no change in the cell viability | Response of R66I mutant HCT116 cells at the extended end point ([8]; 6 days (3 + 3 day exposure)): pattern of resistance

C[C@@]12OC(=O)[C@]1([C@@H](O)[C@@H]1C=CCCC1)NC(=O)[C@@H]2CCCl [marizomib, reference compound]
Response of mutant Sec61(R66I) HEK293 cells relative to WT [3]: highly sensitive | Effect of Sec61α R66I mutation on cytotoxic response relative to WT HCT116 cells [8]: did not change the cytotoxic efficacy

CC(C)C[C@@H]1NC(=O)[C@H](Cc2cn(Cc3ccc(Br)cc3)c3ccccc23)N(C)C(=O)[C@H](CC(F)(F)F)NC(=O)[C@H](CC(C)C)N(C)C(=O)[C@H](CC(F)(F)F)NC(=O)[C@@H](CCC#N)OC(=O)[C@H](C)N(C)C1=O [KZR-8445] (cyclo(L[NMeA][Butanoyl(2R-oxy,4-CN)][Abu(4,4,4-F3)][NMeL][Abu(4,4,4-F3)][NMeTrp(1-(4-Br-benzyl))]))
IC50 (SPs of Sec61 substrates): > 25000 nM
